Calls of active or inactive are those of the source. The calls are words filed in the database; no cut-off is given here.
Tests used:
Acinetobacter baumannii [1] = assay: Bactericidal activity against Acinetobacter baumannii isolate 3 with AMP-AMC-CFZ-CIP-IPM-SXT-TET-TOB resistance phenotype assessed as concentration required for >= 3 log10 CFU/ml reduction in viable bacteria in 20% heat-inactivated human serum after 1.5 hrs by liquid microdilution assay; format: functional
Summary of the method: (§1)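 The buffer microdilution kill assay (1 × 10^7 CFU/ml mid-log cells, 10 μl in 100 μl, 37°C, 1.5 h, CFU on tryptone soy agar after 24 h) with serum added to 20% or 40% final. Serum was pooled from five healthy donors, clotted at room temperature, spun at 300 × g and heat-inactivated at 56°C for 30 min.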

Enterococcus faecium [2] = assay: Antimicrobial activity against Enterococcus faecium isolate 3 with AMP-CIP-CTX-ERY-GEN-LVX-SXT-TEC-VAN resistance phenotype assessed as time to kill at twofold the bactericidal concentration; format: functional, organism-based
Summary of the method: (§2)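 Time-kill in 10 mM sodium phosphate buffer, pH 7.4: 1 × 10^7 CFU/ml mid-log clinical isolate (10 μl) exposed at 37°C to peptide at the 1.5-h bactericidal concentration or twofold that, in 100 μl. Samples taken from 2 min onward, plated on tryptone soy agar, CFU counted after 24 h at 37°C. Killing taken as ≥3 log10 CFU/ml drop.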

Pseudomonas aeruginosa [3] = assay: Antimicrobial activity against Pseudomonas aeruginosa isolate 1 with AMP-CFZ-CIP-CTX-CXM-GEN-LVX-SXT-TET resistance phenotype at bactericidal concentration after 30 mins by time kill assay; format: functional, organism-based; summary of the method: as §2
Acinetobacter baumannii [4] = assay: Bactericidal activity against Acinetobacter baumannii isolate 1 with AMP-AMC-CFZ-CIP-IPM-LVX-PIP-SXT-TET resistance phenotype assessed as concentration required for >= 3 log10 CFU/ml reduction in viable bacteria in sodium phosphate buffer at pH 7.4 after 1.5 hrs by liquid microdilution assay; format: functional
Summary of the method: (§3)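 Clinical multidrug-resistant isolates grown to mid-log in tryptone soy broth and stored frozen. Exponential cells resuspended in 10 mM sodium phosphate buffer, pH 7.4, at 1 × 10^7 CFU/ml; 10 μl incubated with graded peptide concentrations in 100 μl at 37°C for 1.5 h. Plated on tryptone soy agar, CFU read after 24 h at 37°C. Peptide stocks in 20% ethanol.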

Staphylococcus aureus [5] = assay: Bactericidal activity against Staphylococcus aureus isolate 1 with AMC-AMP-CIP-ERY-GEN-OXA-RIF resistance phenotype assessed as concentration required for >= 3 log10 CFU/ml reduction in viable bacteria in sodium phosphate buffer at pH 7.4 after 1.5 hrs by liquid microdilution assay; format: functional; summary of the method: as §3
Pseudomonas aeruginosa [6] = assay: Bactericidal activity against Pseudomonas aeruginosa isolate 3 with AMP-CFZ-CTX-CIP-GEN-IPM-LVX-SXT-TET-TOB resistance phenotype assessed as concentration required for >= 3 log10 CFU/ml reduction in viable bacteria in sodium phosphate buffer at pH 7.4 after 1.5 hrs by liquid microdilution assay; format: functional; summary of the method: as §3
Acinetobacter baumannii [7] = assay: Bactericidal activity against Acinetobacter baumannii isolate 3 with AMP-AMC-CFZ-CIP-IPM-SXT-TET-TOB resistance phenotype assessed as concentration required for >= 3 log10 CFU/ml reduction in viable bacteria in sodium phosphate buffer at pH 7.4 after 1.5 hrs by liquid microdilution assay; format: functional; summary of the method: as §3
Enterococcus faecium [8] = assay: Antimicrobial activity against Enterococcus faecium isolate 3 with AMP-CIP-CTX-ERY-GEN-LVX-SXT-TEC-VAN resistance phenotype assessed as time to kill at bactericidal concentration; format: functional; summary of the method: as §2
[9] = test system: Stenotrophomonas maltophilia; assay: Bactericidal activity against Stenotrophomonas maltophilia isolate 2 with AMK-CIP-CTX-IPM-MEM-SAM-TZP resistance phenotype assessed as concentration required for >= 3 log10 CFU/ml reduction in viable bacteria in 20% heat-inactivated human serum after 1.5 hrs by liquid microdilution assay; format: functional; summary of the method: as §1
Acinetobacter baumannii [10] = assay: Antimicrobial activity against Acinetobacter baumannii isolate 3 with AMP-AMC-CFZ-CIP-IPM-SXT-TET-TOB resistance phenotype assessed as time to kill at bactericidal concentration; format: functional; summary of the method: as §2
Staphylococcus aureus [11] = assay: Bactericidal activity against Staphylococcus aureus isolate 1 with AMC-AMP-CIP-ERY-GEN-OXA-RIF resistance phenotype assessed as concentration required for >= 3 log10 CFU/ml reduction in viable bacteria in 20% heat-inactivated human serum after 1.5 hrs by liquid microdilution assay; format: functional; summary of the method: as §1
Acinetobacter baumannii [12] = assay: Bactericidal activity against Acinetobacter baumannii isolate 2 with AMP-CFZ-CIP-LVX-PIP-SXT resistance phenotype assessed as concentration required for >= 3 log10 CFU/ml reduction in viable bacteria in sodium phosphate buffer at pH 7.4 after 1.5 hrs by liquid microdilution assay; format: functional; summary of the method: as §3
Pseudomonas aeruginosa [13] = assay: Bactericidal activity against Pseudomonas aeruginosa isolate 2 with AMP-CFZ-CIP-CTX-CXM-GEN-LVX-IPM-MEM-SXT-TET resistance phenotype assessed as concentration required for >= 3 log10 CFU/ml reduction in viable bacteria in sodium phosphate buffer at pH 7.4 after 1.5 hrs by liquid microdilution assay; format: functional; summary of the method: as §3
[14] = test system: Stenotrophomonas maltophilia; assay: Bactericidal activity against Stenotrophomonas maltophilia isolate 4 with AMK-CAZ-CIP-FEP-IPM-SAM-TZP resistance phenotype assessed as concentration required for >= 3 log10 CFU/ml reduction in viable bacteria in sodium phosphate buffer at pH 7.4 after 1.5 hrs by liquid microdilution assay; format: functional; summary of the method: as §3
Pseudomonas aeruginosa [15] = assay: Bactericidal activity against Pseudomonas aeruginosa isolate 1 with AMP-CFZ-CIP-CTX-CXM-GEN-LVX-SXT-TET resistance phenotype assessed as concentration required for >= 3 log10 CFU/ml reduction in viable bacteria in sodium phosphate buffer at pH 7.4 after 1.5 hrs by liquid microdilution assay; format: functional; summary of the method: as §3
Enterococcus faecium [16] = assay: Bactericidal activity against Enterococcus faecium isolate 3 with AMP-CIP-CTX-ERY-GEN-LVX-SXT-TEC-VAN resistance phenotype assessed as concentration required for >= 3 log10 CFU/ml reduction in viable bacteria in 20% heat-inactivated human serum after 1.5 hrs by liquid microdilution assay; format: functional; summary of the method: as §1
Staphylococcus aureus [17] = assay: Bactericidal activity against Staphylococcus aureus isolate 2 with AMC-AMP-CIP-ERY-GEN-LVX-OXA-RIF-TET resistance phenotype assessed as concentration required for >= 3 log10 CFU/ml reduction in viable bacteria in sodium phosphate buffer at pH 7.4 after 1.5 hrs by liquid microdilution assay; format: functional; summary of the method: as §3
Enterococcus faecium [18] = assay: Bactericidal activity against Enterococcus faecium isolate 6 with AMP-AMC-CLI-CRO-CTX-CIP-ERY-GEN-KAN-LVX-SXT-VAN resistance phenotype assessed as concentration required for >= 3 log10 CFU/ml reduction in viable bacteria in sodium phosphate buffer at pH 7.4 after 1.5 hrs by liquid microdilution assay; format: functional; summary of the method: as §3
Enterococcus faecium [19] = assay: Bactericidal activity against Enterococcus faecium isolate 5 with AMP-AMC-CIP-CLI-ERY-GEN-KAN-LVX-SXT-TEC-VAN resistance phenotype assessed as concentration required for >= 3 log10 CFU/ml reduction in viable bacteria in sodium phosphate buffer at pH 7.4 after 1.5 hrs by liquid microdilution assay; format: functional; summary of the method: as §3
[20] = test system: Stenotrophomonas maltophilia; assay: Antimicrobial activity against Stenotrophomonas maltophilia isolate 2 with AMK-CIP-CTX-IPM-MEM-SAM-TZP resistance phenotype assessed as assessed as time to kill at twofold bactericidal concentration; format: functional; summary of the method: as §2
[21] = test system: Stenotrophomonas maltophilia; assay: Bactericidal activity against Stenotrophomonas maltophilia isolate 1 with AMK-CIP-CTX-IPM-MEM-SAM-TZP resistance phenotype assessed as concentration required for >= 3 log10 CFU/ml reduction in viable bacteria in sodium phosphate buffer at pH 7.4 after 1.5 hrs by liquid microdilution assay; format: functional; summary of the method: as §3
Enterococcus faecium [22] = assay: Bactericidal activity against Enterococcus faecium isolate 3 with AMP-CIP-CTX-ERY-GEN-LVX-SXT-TEC-VAN resistance phenotype assessed as concentration required for >= 3 log10 CFU/ml reduction in viable bacteria in sodium phosphate buffer at pH 7.4 after 1.5 hrs by liquid microdilution assay; format: functional; summary of the method: as §3
[23] = test system: Stenotrophomonas maltophilia; assay: Bactericidal activity against Stenotrophomonas maltophilia isolate 2 with AMK-CIP-CTX-IPM-MEM-SAM-TZP resistance phenotype assessed as concentration required for >= 3 log10 CFU/ml reduction in viable bacteria in sodium phosphate buffer at pH 7.4 after 1.5 hrs by liquid microdilution assay; format: functional; summary of the method: as §3
Pseudomonas aeruginosa [24] = assay: Bactericidal activity against Pseudomonas aeruginosa isolate 1 with AMP-CFZ-CIP-CTX-CXM-GEN-LVX-SXT-TET resistance phenotype assessed as concentration required for >= 3 log10 CFU/ml reduction in viable bacteria in 20% heat-inactivated human serum after 1.5 hrs by liquid microdilution assay; format: functional; summary of the method: as §1
Pseudomonas aeruginosa [25] = assay: Antimicrobial activity against Pseudomonas aeruginosa isolate 1 with AMP-CFZ-CIP-CTX-CXM-GEN-LVX-SXT-TET resistance phenotype at twofold bactericidal concentration after 10 to 30 mins by time kill assay; format: functional, organism-based; summary of the method: as §2
Staphylococcus aureus [26] = assay: Antimicrobial activity against Staphylococcus aureus isolate 1 with AMC-AMP-CIP-ERY-GEN-OXA-RIF resistance phenotype at twofold the bactericidal concentration within 30 mins; format: functional, organism-based; summary of the method: as §2
Staphylococcus aureus [27] = assay: Bactericidal activity against Staphylococcus aureus isolate 3 with AMC-AMP-CIP-ERY-GEN-LVX-OXA resistance phenotype assessed as concentration required for >= 3 log10 CFU/ml reduction in viable bacteria in sodium phosphate buffer at pH 7.4 after 1.5 hrs by liquid microdilution assay; format: functional; summary of the method: as §3

Row | Substance | Activity (Acinetobacter baumannii [1]) [µM] | Activity (Enterococcus faecium [2]) | Activity (Pseudomonas aeruginosa [3]) | Activity (Acinetobacter baumannii [4]) [µM] | Activity (Staphylococcus aureus [5]) [µM] | Activity (Pseudomonas aeruginosa [6]) [µM] | Activity (Acinetobacter baumannii [7]) [µM] | Time (Enterococcus faecium [8]) [min] | Activity [9] [µM] | Time (Acinetobacter baumannii [10]) | Activity (Staphylococcus aureus [11]) [µM] | Activity (Acinetobacter baumannii [12]) [µM] | Activity (Pseudomonas aeruginosa [13]) [µM] | Activity [14] [µM] | Activity (Pseudomonas aeruginosa [15]) [µM] | Activity (Enterococcus faecium [16]) [µM] | Activity (Staphylococcus aureus [17]) [µM] | Activity (Enterococcus faecium [18]) [µM] | Activity (Enterococcus faecium [19]) [µM] | Time [20] [min] | other results
1 | H-FFPVIGRILNGIL-NH2 [TEMPORIN G] | >193 | inactive | inactive | 12 | 24 | 48 | 6 | 5 | >192 | >=30 min | 96 | 6 | 48 | >96 | 48 | 48 | 12 | 6 | 6 | 2 | Activity [21]: 12 µM; Activity (Enterococcus faecium [22]): 6 µM; Activity [23]: 3 µM; Activity (Pseudomonas aeruginosa [24]): >194 µM; Activity (Pseudomonas aeruginosa [25]): Active; Activity (Staphylococcus aureus [26]): Active; Activity (Staphylococcus aureus [27]): 12 µM
2 | H-FLPLIGRVLSGIL-NH2 [TEMPORIN A] | >193 | inactive | inactive | 24 | 12 | 96 | 12 | 5 | >192 | >=30 min | 48 | 12 | 48 | 96 | 48 | 48 | 12 | 12 | 12 | 2 | Activity [21]: 48 µM; Activity (Enterococcus faecium [22]): 12 µM; Activity [23]: 12 µM; Activity (Pseudomonas aeruginosa [24]): >194 µM; Activity (Pseudomonas aeruginosa [25]): Active; Activity (Staphylococcus aureus [26]): inactive; Activity (Staphylococcus aureus [27]): 12 µM
3 | H-IIGPVLGLVGSALGGLLKKI-NH2 [BOMBININ H2] | 128 | inactive | inactive | 8 | 16 | 8 | 8 | 5 | 128 | 2 min | 64 | 4 | 16 | 16 | 16 | 64 | 16 | 4 | 8 | 2 | Activity [21]: 4 µM; Activity (Enterococcus faecium [22]): 4 µM; Activity [23]: 4 µM; Activity (Pseudomonas aeruginosa [24]): 128 µM; Activity (Pseudomonas aeruginosa [25]): Active; Activity (Staphylococcus aureus [26]): inactive; Activity (Staphylococcus aureus [27]): 8 µM
